The source of these data is PubChem BioAssay.

Active and inactive are the calls of the source.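 How the source made its calls, unless noted: active means viability at or under a set limit in both replicates, limit being median viability minus 3 SD (cut at about 48% in these data, passing the limit was not always enough); inconclusive means at or under the limit in just one replicate; inactive means at or above the limit in both replicates.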

In general, viability refers to a read-out of living cells in per cent, often relative to untreated cells. In general, inhibition refers to the relative decrease from the control value, in per cent.

Assay [1] can be described thus: Her2 expression decrease, cell viability multiplex – SKBR3 breast tumor cells, AlphaScreen, ATP viability, primary screen (AID 461;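 active means Her2 level under about 52% in both replicate screens, with viability over 70% of control, limit read from the data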;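 on Her2 level: lower value means less Her2 protein in the cells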;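 on viability: percent of carrier control wells set as 100% viability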). Particulars: SKBR3 Her2 protein level, 18-24 h, measured here: SKBR3 viability, ATP luminescence, at 10 µM. (In general: In Alpha technology, singlet oxygen from a donor bead excites a nearby acceptor bead.)
For assay [2], the target named is Receptor tyrosine-protein kinase erbB-2 (Homo sapiens) (UniProt P04626). The assay is described as above. Particulars: 18-24 h, at 10 µM, stronger effect = lower value.
A short description of assay [3]: reduced viability of SK-BR-3 breast cancer cells – cell-based, 24 h, human, pilot screen (AID 572;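 active means viability at or below 10% of carrier control in both of two separate runs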;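 further: compound exposure lasted between 18 and 24 h rather than exactly 24 h; 100% = carrier-treated control wells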). Particulars: SK-BR-3 viability, CellTiter-Glo luminescence, at 10 µM, stronger effect = lower value. A general note: Cellular ATP, detected with luciferase, serves as a proxy for viable cell number.
A short description of assay [4]: HUVEC growth inhibition – cell-based, human, primary screen (AID 575;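 active means viability at or below 30% in both replicate assays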;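 further: 100% = median of untreated cell wells with 0.1% DMSO on each plate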). The settings on record: HUVEC proliferation, CellTiter-Glo luminescence, 72 h; at 10 µM; stronger effect = lower value. A digest of the protocol:
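System: primary human umbilical vein endothelial cells; Quantity: 1250 endothelial cells in each well; Buffer or medium: supplemented EBM, 2% fetal bovine serum; Doses: one dose, 10 µM final, 0.1% DMSO; Incubation: 72 h compound incubation; Technique: ATP-based CellTiter-Glo luminescent read; Evaluation: percent of median DMSO-control luminescence; Controls: vehicle and MePR control wells.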

Assay [5] in a line: H69AR cell proliferation blockers – human, duplicate replicates, primary screen (AID 580).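 Further: 100% = mean luminescence of untreated wells and 0% = no signal.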 The settings on record: H69AR lung tumor cells viability, ATP luminescence, 72 h; at 10 µM; stronger effect = lower value.
Assay [6] in a line: MRP1 drug-resistance reversers in H69AR cells – cell-based, doxorubicin co-treatment, pilot screen (AID 601;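 active means viability loss from added drug above about 55%, and viability with drug at most 40%, in both replicates, limit read from the data, passing the limit was not always enough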). The settings on record: CellTiter-Glo, 72 h, at 10 µM; for differential viability (reversal): stronger effect = higher value.
Assay [7] can be described thus: yeast transport mutant growth inhibition pilot in 384-well plates, post-Golgi transport modulator project (AID 636; in the data active means inhibition above about 31%). Particulars: absorbance 615 nm, about 18 h, stronger effect = higher value.
Assay [8] can be described thus: growth suppression of yeast trafficking mutant, preliminary HTS, modulators of trafficking downstream of Golgi apparatus project, 1536-format plate, OD 615 nm (AID 637; in the data active means inhibition above about 30%). Particulars: yeast transport mutant growth, absorbance 615 nm, 18 h; stronger effect = higher value.
[9] abbreviates: H69AR cells + 2 uM doxorubicin, measured here: viability with 2 uM doxorubicin, stronger effect = lower value.
Setting [10] is: H69AR cells, compound alone cytotoxicity.

Chain of Receptor tyrosine-protein kinase erbB-2 (Homo sapiens) (P04626 whole entry, looked up): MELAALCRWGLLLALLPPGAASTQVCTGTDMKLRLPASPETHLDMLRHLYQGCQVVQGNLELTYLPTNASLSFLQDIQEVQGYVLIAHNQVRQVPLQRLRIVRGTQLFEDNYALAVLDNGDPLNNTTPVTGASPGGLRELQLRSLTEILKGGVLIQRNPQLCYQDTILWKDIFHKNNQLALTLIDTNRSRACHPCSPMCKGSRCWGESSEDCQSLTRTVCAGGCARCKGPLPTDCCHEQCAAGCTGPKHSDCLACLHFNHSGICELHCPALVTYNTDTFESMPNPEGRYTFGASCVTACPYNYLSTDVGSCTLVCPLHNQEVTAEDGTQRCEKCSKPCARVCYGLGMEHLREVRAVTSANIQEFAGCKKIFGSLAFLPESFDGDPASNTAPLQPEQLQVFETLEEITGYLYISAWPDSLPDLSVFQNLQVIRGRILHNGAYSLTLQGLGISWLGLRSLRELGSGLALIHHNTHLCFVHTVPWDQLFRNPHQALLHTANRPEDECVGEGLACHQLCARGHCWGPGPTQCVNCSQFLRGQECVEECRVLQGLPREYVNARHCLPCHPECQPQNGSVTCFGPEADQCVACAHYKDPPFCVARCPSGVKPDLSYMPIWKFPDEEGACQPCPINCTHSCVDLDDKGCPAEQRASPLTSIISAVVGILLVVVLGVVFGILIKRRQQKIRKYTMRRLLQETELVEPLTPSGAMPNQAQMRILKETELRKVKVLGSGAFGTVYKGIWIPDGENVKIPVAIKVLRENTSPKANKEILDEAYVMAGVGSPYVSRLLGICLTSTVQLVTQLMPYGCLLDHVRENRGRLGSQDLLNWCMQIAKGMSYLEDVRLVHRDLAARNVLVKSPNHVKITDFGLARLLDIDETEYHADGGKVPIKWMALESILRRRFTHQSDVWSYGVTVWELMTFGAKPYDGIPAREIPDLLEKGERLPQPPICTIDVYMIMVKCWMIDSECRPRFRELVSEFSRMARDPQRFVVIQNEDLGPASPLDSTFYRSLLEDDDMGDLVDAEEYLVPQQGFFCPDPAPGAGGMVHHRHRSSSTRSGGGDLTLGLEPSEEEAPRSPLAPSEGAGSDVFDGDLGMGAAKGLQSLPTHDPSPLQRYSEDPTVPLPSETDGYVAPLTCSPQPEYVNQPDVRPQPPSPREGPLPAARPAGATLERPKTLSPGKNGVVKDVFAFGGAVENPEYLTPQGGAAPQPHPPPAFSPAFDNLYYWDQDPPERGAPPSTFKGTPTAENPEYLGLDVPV

As to `CCN(CC)S(=O)(=O)c1ccc(F)cc1`, the viability in assay [1] was 116%; in assay [3], 116% (inactive); in assay [4], 98.7% (inactive); in assay [5], 93% (inactive); in assay [6] (setting [9]) it was 87.1%; in assay [6] (setting [10]) it was 93%. In assay [2], the Her2 level is 106% (inactive). Further, the differential viability (reversal) in assay [6] (H69AR cells + 2 uM doxorubicin) was 5.97% (inactive). In addition, the inhibition in assay [7] was -8.77% (inactive); in assay [8] it was 4.13% (inactive).

As to `CN(C)c1nc(Oc2ccc(=O)n(C)n2)nc(N2CCOCC2)n1`, the viability was 94% in assay [1]; 94% (inactive) in assay [3]; 95.7% (inactive) in assay [4]; 92.9% (inactive) in assay [5]; 91.2% in assay [6] (setting [9]); 92.9% in assay [6] (setting [10]). In addition, in assay [2], the Her2 level is 98.5% (inactive). For the same molecule, in assay [6] (H69AR cells + 2 uM doxorubicin), the differential viability (reversal) is 1.74% (inactive). Besides, the results for the inhibition in assay [7] and in assay [8] were -4.93% (inactive) and 1.64% (inactive), respectively.

For `COCCn1c(C)cc(C(=O)CSc2nc3ccccc3c(=O)[nH]2)c1C`, the viability in assay [1] was 88.5%; in assay [3], 88.5% (inactive); in assay [4] it was 64.6% (inactive); in assay [5], 80.9% (inactive); in assay [6] (setting [9]) it was 88.9%; in assay [6] (setting [10]) it was 80.9%. In addition, the Her2 level in assay [2] was 67% (inactive). In addition, the differential viability (reversal) in assay [6] (H69AR cells + 2 uM doxorubicin) was -8.01% (inactive). Further, the figures for the inhibition in assay [7] and in assay [8] were -5.47% (inactive) and -3.61% (inactive), respectively.

For `CCOC(=O)C1CCN(c2c(NCCCN(CC)c3ccccc3)c(=O)c2=O)CC1`, the viability in assay [1] was 83.5%; in assay [3] it was 83.5% (inactive); in assay [4], 91.9% (inactive); in assay [5], 81.1% (inactive); in assay [6] (setting [9]), 72.9%; in assay [6] (setting [10]), 81.1%. In assay [2], the Her2 level was 86.5% (inactive). Moreover, the differential viability (reversal) in assay [6] (H69AR cells + 2 uM doxorubicin) was 8.21% (inactive). Besides, the figures for the inhibition in assay [7] and in assay [8] were -1.18% (inactive) and 0.18% (inactive), respectively.

Consider `CC(C)CCNC(=O)NC(=O)COc1ccccc1C#N`, for which the viability is 92.5% in assay [1]; 92.5% (inactive) in assay [3]; 112% (inactive) in assay [4]; 97.1% (inactive) in assay [5]; 89.8% in assay [6] (setting [9]); 97.1% in assay [6] (setting [10]). For the same molecule, the Her2 level in assay [2] was 109% (inactive). In addition, the differential viability (reversal) in assay [6] (H69AR cells + 2 uM doxorubicin) was 7.26% (inactive). The inhibition in assay [7] is -3.78% (inactive); in assay [8], -5.4% (inactive).

As for `O=C(Cn1c(=O)n(Cc2ccc3c(c2)OCO3)c(=O)c2ccccc21)N1CCCc2ccccc21`, the viability in assay [1] was 87.5%; in assay [3], 87.5% (inactive); in assay [4], 66.5% (inactive); in assay [5], 82.2% (inactive); in assay [6] (setting [9]) it was 78.3%; in assay [6] (setting [10]) it was 82.2%. For the same molecule, the Her2 level in assay [2] is 80.5% (inactive). Also, the differential viability (reversal) in assay [6] (H69AR cells + 2 uM doxorubicin) was 3.96% (inactive). Moreover, the inhibition is -0.39% (inactive) in assay [7] and 1.8% (inactive) in assay [8].

As for `CN1C(=S)SC(C)(NO)C1(C)C` (stereo not given), the viability in assay [1] is 90%; in assay [3], 90% (inactive); in assay [4] it was 97% (inactive); in assay [5], 104% (inactive); in assay [6] (setting [9]), 98.4%; in assay [6] (setting [10]), 104%. Also, in assay [2], the Her2 level is 95.5% (inactive). Besides, the differential viability (reversal) in assay [6] (H69AR cells + 2 uM doxorubicin) is 5.95% (inactive). Further, the inhibition in assay [7] was -0.27% (inactive); in assay [8], -9.52% (inactive).

In the case of `CCC(=O)N1CCN=C1SCc1ccc(Cl)cc1`, the viability in assay [1] is 90%; in assay [3] it was 90% (inactive); in assay [4] it was 77.3% (inactive); in assay [5] it was 95.1% (inactive); in assay [6] (setting [9]), 84.3%; in assay [6] (setting [10]), 95.1%. Besides, the Her2 level in assay [2] is 93.5% (inactive). Also, in assay [6] (H69AR cells + 2 uM doxorubicin), the differential viability (reversal) is 10.8% (inactive). Further, the inhibition was 1.04% (inactive) in assay [7] and 31.5% (active) in assay [8].

Regarding `Cc1ccc(CNC(=O)C2CCCN(S(=O)(=O)c3cccnc3)C2)cc1` (stereo not given), the viability in assay [1] was 92.5%; in assay [3], 92.5% (inactive); in assay [4], 104% (inactive); in assay [5], 99.6% (inactive); in assay [6] (setting [9]) it was 89%; in assay [6] (setting [10]), 99.6%. Moreover, in assay [2], the Her2 level was 109% (inactive). In assay [6] (H69AR cells + 2 uM doxorubicin), the differential viability (reversal) is 10.6% (inactive). The inhibition is -0.26% (inactive) in assay [7] and -4.18% (inactive) in assay [8].

For `O=C(O)c1cc2c([nH]c1=O)CCCC2`, the viability was 93.5% in assay [1]; 93.5% (inactive) in assay [3]; 95% (inactive) in assay [4]; 88.8% (inactive) in assay [5]; 88% in assay [6] (setting [9]); 88.8% in assay [6] (setting [10]). The Her2 level in assay [2] was 81.5% (inactive). The differential viability (reversal) in assay [6] (H69AR cells + 2 uM doxorubicin) is 0.75% (inactive). Also, the inhibition in assay [7] was -2.24% (inactive); in assay [8] it was -1.82% (inactive).

For `CN(C)/C=N/c1ncnc2c1cnn2-c1ccc(C(F)(F)F)cn1`, the viability in assay [1] is 108%; in assay [3], 108% (inactive); in assay [4], 104% (inactive); in assay [5] it was 81.8% (inactive); in assay [6] (setting [9]), 82.3%; in assay [6] (setting [10]), 81.8%. Besides, in assay [2], the Her2 level is 100% (inactive). In addition, the differential viability (reversal) in assay [6] (H69AR cells + 2 uM doxorubicin) was -0.51% (inactive). The inhibition in assay [7] was -4.42% (inactive); in assay [8], -4.29% (inactive).

On to `CCOC(=O)C(NC(=O)C1CCCN1C(=O)OCc1ccccc1)C(=O)OCC` (stereo not given), for which the viability in assay [1] was 104%; in assay [3] it was 104% (inactive); in assay [4], 98.2% (inactive); in assay [5] it was 99.8% (inactive); in assay [6] (setting [9]) it was 96.3%; in assay [6] (setting [10]) it was 99.8%. Besides, the Her2 level in assay [2] is 94.5% (inactive). In assay [6] (H69AR cells + 2 uM doxorubicin), the differential viability (reversal) is 3.49% (inactive). Also, the inhibition is -1.58% (inactive) in assay [7] and -1.77% (inactive) in assay [8].

In the case of `COC(=O)c1cccc(NC(=O)Cc2coc3cc(OC)ccc23)c1`, the viability was 102% in assay [1]; 102% (inactive) in assay [3]; 87.1% (inactive) in assay [4]; 94.2% (inactive) in assay [5]; 78.6% in assay [6] (setting [9]); 94.2% in assay [6] (setting [10]). In addition, the Her2 level in assay [2] was 96.5% (inactive). Moreover, the differential viability (reversal) in assay [6] (H69AR cells + 2 uM doxorubicin) is 15.6% (inactive). The inhibition in assay [7] was 3.51% (inactive); in assay [8], -6.19% (inactive).

In the case of `Cc1cc(NC(=O)COC(=O)C2COc3ccccc3O2)no1` (stereo not given), the viability in assay [1] is 110%; in assay [3] it was 110% (inactive); in assay [4] it was 104% (inactive); in assay [5] it was 96.7% (inactive); in assay [6] (setting [9]), 85.7%; in assay [6] (setting [10]), 96.7%. The Her2 level in assay [2] is 95.5% (inactive). Moreover, in assay [6] (H69AR cells + 2 uM doxorubicin), the differential viability (reversal) is 11% (inactive). Further, the inhibition was -4.61% (inactive) in assay [7] and -5% (inactive) in assay [8].

As for `CCOc1ccccc1NC(=O)CSc1c(C)n[nH]c1C`, the viability is 90% in assay [1]; 90% (inactive) in assay [3]; 109% (inactive) in assay [4]; 113% (inactive) in assay [5]; 92.7% in assay [6] (setting [9]); 113% in assay [6] (setting [10]). In addition, the Her2 level in assay [2] is 88% (inactive). Also, the differential viability (reversal) in assay [6] (H69AR cells + 2 uM doxorubicin) was 19.8% (inactive). Also, the results for the inhibition in assay [7] and in assay [8] were -3.07% (inactive) and -3.71% (inactive), respectively.

For the molecule `Cc1cc(Nc2ccc(N3CCC(C)CC3)cc2)n2ncnc2n1`, the viability was 100% in assay [1]; 100% (inactive) in assay [3]; 101% (inactive) in assay [4]; 77.6% (inactive) in assay [5]; 79% in assay [6] (setting [9]); 77.6% in assay [6] (setting [10]). Also, in assay [2], the Her2 level is 110% (inactive). In addition, in assay [6] (H69AR cells + 2 uM doxorubicin), the differential viability (reversal) is -1.35% (inactive). The inhibition in assay [7] was 5.62% (inactive); in assay [8], 3.02% (inactive).
